Results from paper PMC10159923 (Lab on a chip, 2023).

Experiments:
[1] = target: T1, PAR1 (Homo sapiens, UniProt P25116); assay: MEIRS cellular response of A431 cells to PAR1 activating peptide; assay type: cell-based
T1 sequence (P25116 22-425): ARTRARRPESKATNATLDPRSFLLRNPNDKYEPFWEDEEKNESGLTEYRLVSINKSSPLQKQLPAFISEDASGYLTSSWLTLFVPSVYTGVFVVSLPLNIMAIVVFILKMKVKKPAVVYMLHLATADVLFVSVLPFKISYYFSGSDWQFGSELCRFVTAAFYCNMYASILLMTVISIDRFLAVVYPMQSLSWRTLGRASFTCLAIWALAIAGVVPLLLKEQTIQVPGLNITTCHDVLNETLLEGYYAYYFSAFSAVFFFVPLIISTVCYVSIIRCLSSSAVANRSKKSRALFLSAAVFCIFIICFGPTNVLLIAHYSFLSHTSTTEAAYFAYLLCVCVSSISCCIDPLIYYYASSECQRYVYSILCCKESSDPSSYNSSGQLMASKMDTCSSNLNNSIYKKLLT
Procedure, shortened: (§1)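 A431 cells (ATCC, passage <15) were seeded at ~500,000/mL in DMEM + 10% FBS on fibronectin-coated (10 μg/mL) metasurface wells and incubated overnight. Medium was then swapped to L15 + 1% antibiotic-antimycotic. One baseline spectrum preceded manual addition of peptide in L15. FTIR reflectance was taken at room temperature, every 4 min per well, for 1 h. Spectra were differenced from t = 0, and first-PC signals were extracted from the protein, plasmonic and lipid windows (mean ± standard error, n = 4).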

[2] = test system: PAR1/PAR2; assay: MEIRS cellular response of A431 cells to PAR peptides / control peptide; assay type: cell-based, human
Procedure, shortened: as §1

[3] = test system: A431 cells; assay: Phase contrast imaging of cell spreading on coated metasurfaces; assay type: cell-based, human; details: Fig. S2
[4] = test system: cells (cell type not given); details: among others, including collagen and PDL; cited from earlier work

**Q.** With SFLLR-NH2 as the substance, how does the “course of cellular signal after maximal point” value ([1]; MEIRS PC1 signal) read?
**A.** Its value is “decreased right after the maximal point was reached”.

**Q.** What about the “duration of gradual decrease in cellular signal back to baseline level” value ([1]; MEIRS PC1 signal, after peak) of the same substance?
**A.** The value was “about 30 min”.

**Q.** What about the “time of cellular signal peak after peptide addition” value ([1]; MEIRS PC1 signal, Δt = 4 min, n = 4) of the same substance?
**A.** The value was 8 to 12 min.

**Q.** What about the “initial change in cellular signal on addition of peptide” value ([1]; as soon as the peptides were added) of the same substance?
**A.** The value was “rapid increase in the cellular signal”.

**Q.** What about the “peak amplitude of cellular signal (SFLLR vs SLIGKV)” value ([2]; 100 μM) of the same substance?
**A.** The value was “similar”.

**Q.** With VKGILS-NH2 as the substance, how does the “cellular response to control peptide” value ([2]; MEIRS PC1 signal, n = 4) read?
**A.** Its value is “very little response from the cells”.

**Q.** Which “cell spreading, phase contrast morphology” value [3] does the source give for fibronectin here?
**A.** Its value is “cells spread well”.

**Q.** What about the “best coating material by electric impedance” value [4] of the same substance?
**A.** The value was “often the best coating material”.
